Screening data: PubChem BioAssay, The Scripps Research Institute Molecular Screening Center
Sampled rows, rich in hits. Any-hit rate of the full collection: about 2.1%.
CHRM1 PAM – human M1 muscarinic receptor positive allosteric modulators, primary screen, CHO-K1 cells, Fluo-8 calcium fluorescence, 1536-well. Muscarinic acetylcholine receptor M1 (Homo sapiens), P11229. CHO-K1 hM1, ACh EC20; 0% = ACh EC20, 100% = maximal ACh. activation, % at 3 µM. 0.088% of 360,000 active; in the data active = activation above about 19%, passing the limit was not always enough
M5 ag – human M5 muscarinic receptor agonists, primary screen, CHO-K1 cells, Fluo-8 calcium fluorescence; 0.19% of 360,000 active; activation, % at 3 µM; Muscarinic acetylcholine receptor M5 (Homo sapiens), P08912; CHO-K1 hM5 cells; 0% DMSO wells, 100% maximal acetylcholine response;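 active = activation above the run's mean over test compounds plus 3 SD, cut at about 23% in these data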;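 also: signal is peak over basal fluorescence ratio across the kinetic read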
Target sequence (P08912 whole entry, looked up): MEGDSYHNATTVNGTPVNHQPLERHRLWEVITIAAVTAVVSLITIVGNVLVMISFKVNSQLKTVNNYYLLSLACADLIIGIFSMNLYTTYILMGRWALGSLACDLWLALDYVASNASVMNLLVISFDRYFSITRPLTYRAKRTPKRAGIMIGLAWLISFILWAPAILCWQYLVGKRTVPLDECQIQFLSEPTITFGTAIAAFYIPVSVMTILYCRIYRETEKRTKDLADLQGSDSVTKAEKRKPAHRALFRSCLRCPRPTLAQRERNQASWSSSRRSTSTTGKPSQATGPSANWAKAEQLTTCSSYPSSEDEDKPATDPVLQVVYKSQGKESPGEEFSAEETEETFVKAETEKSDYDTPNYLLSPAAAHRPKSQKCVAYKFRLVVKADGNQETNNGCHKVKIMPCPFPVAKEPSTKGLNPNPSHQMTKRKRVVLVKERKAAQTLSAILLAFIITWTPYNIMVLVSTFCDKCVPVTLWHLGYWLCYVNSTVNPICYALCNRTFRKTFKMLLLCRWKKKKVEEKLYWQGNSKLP
M1 ag – human M1 muscarinic receptor agonists, primary screen, Fluo-8 calcium fluorescence, CHO-K1 cells, HTS. Muscarinic acetylcholine receptor M1 (Homo sapiens), P11229. CHO-K1 hM1, agonist mode; 0% DMSO, 100% acetylcholine EC100. activation, % at 3 µM. 0.33% of 360,000 active;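 active = activation above the run's mean compound activation plus 3 SD, cut at about 16% in these data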;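 also: peak over basal fluorescence ratio within a 140 s kinetic read after compound addition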
M1 antag – human M1 muscarinic receptor antagonists, primary screen, CHO-K1 cells, Fluo-8 calcium fluorescence, 1536-well | Muscarinic acetylcholine receptor M1 (Homo sapiens), P11229 | CHO-K1 hM1, ACh EC80 antagonist | inhibition, % at 3 µM | 1.3% of 360,000 active | AID 588852, 2011;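 active = percent inhibition above its own plate's cutoff, namely the mean of that plate's compound wells plus 3 SD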;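 also: peak over basal fluorescence ratio during 140 s after agonist addition; 0% = ACh EC80 plus DMSO and 100% = DMSO alone without agonist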
M5 antag – human M5 muscarinic receptor antagonists, primary screen, CHO cells, Fluo-8 calcium fluorescence | 0.59% of 360,000 active | Muscarinic acetylcholine receptor M5 (Homo sapiens), P08912 | CHO-hM5 cells, ACh EC80 | inhibition, % at 3 µM | AID 624040, 2012;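 active = inhibition above a per-plate cutoff, the mean of that plate's test compounds plus 3 SD, cut at about 27% in these data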;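 also: 0% = acetylcholine EC80 with DMSO and 100% = DMSO without agonist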
CHRM5 PAM – human M5 muscarinic receptor positive allosteric modulators, primary screen, CHO-K1 cells, Fluo-8 calcium fluorescence; Muscarinic acetylcholine receptor M5 (Homo sapiens), P08912; CHO-K1 hM5, ACh EC20 PAM; 0% = ACh EC20, 100% = ACh EC100; activation, % at 3 µM; 0.3% of 360,000 active; AID 624038, 2012;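 active = activation above the run cutoff, the mean activation of all test compounds plus 3 SD, cut at about 18% in these data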
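System: CHO-K1 cell line with stable human muscarinic M5 receptor expression | Also added: EC20 acetylcholine as agonist stimulus | Compound: One concentration, 3 µM final (nominal) | Timing: Fluo-8 loading 80 min at 37 °C plus 30 min room temperature | Measured by: Fluo-8 calcium dye fluorescence, kinetic read | Read-out basis: % activation, ACh-normalized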
Starred values were filed as active, the others as inactive.

CS(=O)(=O)c1ccc(C2=C(CNC(=O)c3ccncc3)[C@H]3CC[C@@H](C2)N3CCOc2ccccc2)cc1 was read as CHRM1 PAM -19, M5 ag -3, M1 ag -11, M1 antag 29*, M5 antag 8 and CHRM5 PAM -7.
`CCOC(=O)c1ccc(N=Cc2c(O)n(-c3ccc(OC)cc3)c(=S)[nH]c2=O)cc1` gave CHRM1 PAM -30, M5 ag -5, M1 ag -12, M1 antag 34*, M5 antag -3 and CHRM5 PAM 3.
`CN1/C(=C\C=C2C(=O)NC(=O)NC2=O)C(C)(C)c2ccccc21` gave CHRM1 PAM -9, M5 ag 14, M1 ag 29*, M1 antag 15, M5 antag 10 and CHRM5 PAM -18.
For COC(=O)C1=C(c2ccccc2)C[C@@H]2CC[C@H]1N2C the results were CHRM1 PAM -31, M5 ag -11, M1 ag -8, M1 antag 60*, M5 antag 63* and CHRM5 PAM -39.
For CN(Cc1cccc(-c2ccncc2)c1)C(=O)Oc1ccccc1Cc1ccccc1 the results were M5 ag 2, M5 antag 43* and CHRM5 PAM -22.
Screening Cc1cc(C)c(-n2c(O)c(/C=N/N3CCCCC3c3cccnc3)c(=O)[nH]c2=O)c(C)c1 (stereo not given) returned CHRM1 PAM 0, M5 ag -3, M1 ag -7, M1 antag 2, M5 antag -5 and CHRM5 PAM 4.
`Oc1c(Br)c(Br)c(Br)c(Br)c1Br` gave CHRM1 PAM 11, M5 ag 3, M1 ag 8, M1 antag 3, M5 antag 20 and CHRM5 PAM -11.
Screening CN(C)c1ccc(/C=C/[N+](=O)[O-])cc1 returned CHRM1 PAM 4, M5 ag 35*, M1 ag 11, M1 antag 41*, M5 antag 55* and CHRM5 PAM -8.
`CCOC(=O)c1ccc(N=Cc2c(O)n(-c3ccccc3F)c(=S)[nH]c2=O)cc1` gave CHRM1 PAM -16, M5 ag -2, M1 ag -10, M1 antag 0, M5 antag 5 and CHRM5 PAM -5.
Cc1cccc(CN(C)C)c1OC(=O)N(C)C was read as CHRM1 PAM 10, M5 ag -2, M1 ag -6, M1 antag -9, M5 antag 13 and CHRM5 PAM 4.
For COC(=O)C1=C(c2ccc(F)cc2F)C[C@@H]2CC[C@H]1N2C the results were CHRM1 PAM -33, M5 ag -12, M1 ag -9, M1 antag 84*, M5 antag 21 and CHRM5 PAM -38.
`COC(=O)C1=C(c2ccc(Cl)c(C(F)(F)F)c2)C[C@@H]2CC[C@H]1N2C` gave CHRM1 PAM -30, M5 ag -11, M1 ag -8, M1 antag 32*, M5 antag 12 and CHRM5 PAM -24.
For COC1CC2C=C(C)C=CC=CC(=O)NC(c3ccccc3)CC=CCCC(O)CC(=O)C2=C1O (stereo not given) the results were CHRM1 PAM -18, M5 ag 16, M1 ag 12, M1 antag 56*, M5 antag 54* and CHRM5 PAM -20.
`c1ccc(C(c2ccccc2)c2ccncc2)cc1` gave CHRM1 PAM -28, M5 ag -11, M1 ag -6, M1 antag 70*, M5 antag 37* and CHRM5 PAM -38.
For O=C(N/N=C/c1c(O)n(CCC2=CCCCC2)c(=S)[nH]c1=O)c1ccccc1 the results were CHRM1 PAM 5, M5 ag -1, M1 ag -2, M1 antag -10, M5 antag 10 and CHRM5 PAM -6.
For Nc1ccc(C2(c3ccc(N)cc3)CN3CCC2CC3)cc1 the results were CHRM1 PAM 9, M5 ag -1, M1 ag -5, M1 antag -11, M5 antag 5 and CHRM5 PAM 3.
For CN1CCN(c2ccc([N+](=O)[O-])c(Sc3ccccn3)c2)CC1 the results were CHRM1 PAM 18, M5 ag -16, M1 ag -9, M1 antag -38, M5 antag -13 and CHRM5 PAM 28*.
Screening COc1ccc(-c2n(-c3ccccn3)c3ccccc3[n+]2-c2ccccn2)cc1 returned CHRM1 PAM -1, M5 ag -4, M1 ag -6, M1 antag 10, M5 antag -1 and CHRM5 PAM 2.
C/C(=C\c1ccc(N(C)C)cc1)[N+](=O)[O-] was read as CHRM1 PAM -5, M5 ag 6, M1 ag 0, M1 antag 13, M5 antag 3 and CHRM5 PAM -1.
Screening CC(=O)OC1CCC2(/C=N/O)C(=CCC3C4CCC(=O)C4(C)CCC32)C1 (stereo not given) returned CHRM1 PAM 10, M5 ag 0, M1 ag -2, M1 antag -21, M5 antag 4 and CHRM5 PAM 6.
For S=P1(Oc2ccccc2)Nc2ccccc2N1 the results were CHRM1 PAM 4, M5 ag 1, M1 ag -6, M1 antag -9, M5 antag 4 and CHRM5 PAM -1.
Screening COC(=O)C1=C(c2ccc(Cl)c(C(F)(F)F)c2)C[C@@H]2CC[C@H]1N2C(=O)NC1CCCCC1 returned CHRM1 PAM -6, M5 ag -12, M1 ag -10, M1 antag 0, M5 antag -6 and CHRM5 PAM 3.
For O=C1NC(=O)C(=Cc2ccc(Sc3ccccc3)o2)C(=O)N1 the results were CHRM1 PAM 4, M5 ag -2, M1 ag -5, M1 antag 0, M5 antag 9 and CHRM5 PAM 0.
COC(=O)C1=C(c2ccc(S(C)(=O)=O)cc2)C[C@@H]2CC[C@H]1N2C was read as CHRM1 PAM -2, M5 ag 3, M1 ag -8, M1 antag 8, M5 antag -3 and CHRM5 PAM 5.
CC1(C)OC(c2ccccc2)=C/C(=C/C=C2C(=O)NC(=O)NC2=O)O1 was read as CHRM1 PAM -4, M5 ag 75*, M1 ag 17*, M1 antag 10, M5 antag 14 and CHRM5 PAM -19.
